Results taken from article PMC6221991 (Structure (London, England : 1993), 2018).

Assays:
PPRE = assay: full length PPRE transactivation assay; format: cell-based; details: for EC50 PPRE: full length PPRE assay
3T3-L1 cells = assay: Differentiation of 3T3-L1 cells; format: cell-based, Mus musculus; details: for RNA-seq differential gene expression: 3T3-L1 cells, 6 days
Method in brief: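 Mouse 3T3-L1 embryo fibroblasts grown in DMEM with 10% heat-inactivated FBS, 2mM L-glutamine and 1% penicillin/streptomycin at 37 °C, 5% CO2. Test compound (1μM) added from the first day of differentiation; six days' incubation. Lipid droplets stained with Oil Red. Gene expression by qPCR: SYBR green, ΔΔ-Ct method normalised to Tbp. RNA-seq used stranded (dUTP) cDNA libraries. Mean ± SEM.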

[1] = Plasma exposure following oral administration in mice; format: in vivo, C57BL/6 mice
human PPARα (hPPARα) = molecular target: T1, human PPARα (hPPARα) (Homo sapiens, UniProt Q07869); assay: PPARα GAL-4 transactivation assay in HEK293T cells; format: cell-based
T1 sequence (Q07869 239-466 limits assumed): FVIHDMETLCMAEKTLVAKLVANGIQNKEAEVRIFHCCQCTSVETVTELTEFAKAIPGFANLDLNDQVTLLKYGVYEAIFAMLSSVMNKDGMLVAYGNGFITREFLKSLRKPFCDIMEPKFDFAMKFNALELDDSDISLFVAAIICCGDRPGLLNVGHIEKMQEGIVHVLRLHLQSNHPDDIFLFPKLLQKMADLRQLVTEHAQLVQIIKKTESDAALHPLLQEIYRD

[2] = molecular target: T2, phosphorylation of PPARγ at S273 (pS273) (Homo sapiens, UniProt P37231); assay: In vitro Cdk5 kinase assay, phosphorylation of PPARγ at S273; format: biochemical; details: vs DMSO only controls
T2 sequence (P37231 1-505): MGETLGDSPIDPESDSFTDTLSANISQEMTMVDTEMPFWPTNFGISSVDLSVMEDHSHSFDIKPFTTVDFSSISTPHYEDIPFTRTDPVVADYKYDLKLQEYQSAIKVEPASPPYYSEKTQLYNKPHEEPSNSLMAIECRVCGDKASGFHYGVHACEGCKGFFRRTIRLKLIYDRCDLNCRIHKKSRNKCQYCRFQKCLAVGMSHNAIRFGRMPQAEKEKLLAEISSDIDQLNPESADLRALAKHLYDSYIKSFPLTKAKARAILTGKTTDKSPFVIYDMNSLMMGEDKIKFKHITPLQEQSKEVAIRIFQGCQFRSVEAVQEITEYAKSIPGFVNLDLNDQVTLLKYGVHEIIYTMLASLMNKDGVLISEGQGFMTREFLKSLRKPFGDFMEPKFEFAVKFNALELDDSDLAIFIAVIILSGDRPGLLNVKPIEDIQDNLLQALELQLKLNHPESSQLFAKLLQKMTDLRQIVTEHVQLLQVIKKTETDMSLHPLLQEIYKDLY
Method in brief: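 1 μg immuno-purified WT PPARγ substrate pre-incubated with test compound for 30 min. Active Cdk5/p35 kinase then added in 25 mM Tris-HCl pH 7.5, 5 mM β-glycerophosphate, 2 mM DTT, 0.1 mM Na3VO4, 10 mM MgCl2 and 20 μM ATP, for 15 min at 30 °C. After SDS–PAGE, phospho-Ser in the K/R-S-P-K/R motif was detected with an anti-CDK-substrate antibody.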

His-PPARγ = molecular target: T3, His-PPARγ (Homo sapiens, UniProt P37231); assay: TR-FRET NR box peptide recruitment assay; format: biochemical; details: FITC-labeled peptides
T3 sequence (P37231 1-505): T2 sequence (P37231 1-505)

PPARγ Gal-4 = molecular target: T4, PPARγ Gal-4 (Homo sapiens, UniProt P37231); assay: Gal4-PPARγ-LBD cell-based transactivation assay in HEK293T cells
T4 sequence (P37231 238-503 limits assumed): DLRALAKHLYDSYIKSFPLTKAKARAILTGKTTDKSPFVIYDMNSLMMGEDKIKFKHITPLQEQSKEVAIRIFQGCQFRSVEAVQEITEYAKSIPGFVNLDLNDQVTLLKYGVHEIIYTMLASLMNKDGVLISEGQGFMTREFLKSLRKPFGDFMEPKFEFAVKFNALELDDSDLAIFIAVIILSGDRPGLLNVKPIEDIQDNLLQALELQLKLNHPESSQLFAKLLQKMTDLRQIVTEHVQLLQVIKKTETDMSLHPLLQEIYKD

hPPARδ = molecular target: T5, hPPARδ (Homo sapiens, UniProt Q03181); assay: hPPARδ-Gal4 transactivation assay; format: cell-based; details: Figure S1A
T5 sequence (Q03181 1-441): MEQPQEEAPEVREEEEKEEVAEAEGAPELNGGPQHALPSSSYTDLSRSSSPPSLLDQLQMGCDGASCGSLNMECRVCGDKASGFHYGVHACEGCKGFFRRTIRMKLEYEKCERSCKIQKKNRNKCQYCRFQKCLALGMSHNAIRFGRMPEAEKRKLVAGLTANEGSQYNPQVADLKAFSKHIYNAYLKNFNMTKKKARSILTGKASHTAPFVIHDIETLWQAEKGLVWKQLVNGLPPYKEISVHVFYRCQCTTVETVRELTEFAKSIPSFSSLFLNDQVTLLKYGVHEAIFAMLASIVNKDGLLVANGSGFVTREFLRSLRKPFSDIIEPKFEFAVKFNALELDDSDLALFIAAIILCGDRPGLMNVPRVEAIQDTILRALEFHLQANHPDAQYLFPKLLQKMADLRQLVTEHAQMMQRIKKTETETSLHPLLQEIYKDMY

[3] = molecular target: T2, phosphorylation of PPARγ at S273 (pS273); details: ref Choi et al., 2010; cited from earlier work
PPARγ LBD = molecular target: T6, PPARγ LBD (human, UniProt P37231 231-505); assay: cross-linking
T6 sequence (looked up): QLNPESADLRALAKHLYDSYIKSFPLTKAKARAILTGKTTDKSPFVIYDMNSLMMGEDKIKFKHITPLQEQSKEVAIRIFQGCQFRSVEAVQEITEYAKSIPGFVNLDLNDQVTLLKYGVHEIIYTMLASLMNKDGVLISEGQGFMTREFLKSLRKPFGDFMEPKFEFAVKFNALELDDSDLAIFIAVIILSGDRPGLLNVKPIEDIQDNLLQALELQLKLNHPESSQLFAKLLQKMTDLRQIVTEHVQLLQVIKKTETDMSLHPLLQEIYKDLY

Molecule: CN(CCOc1ccc(CC2SC(=O)NC2=O)cc1)c1ccccn1 (centres unmarked) [Rosiglitazone, reference compound]
- EC50 (PPRE; read-out: EC50 PPRE): 10 nM
- RNA-seq differential gene expression (3T3-L1 cells): robust activation of a large gene set containing many known PPARγ target genes

Molecule: Cc1c(C)n(Cc2ccc(-c3ccccc3C(=O)O)cc2)c2ccc(C(=O)N[C@@H](C)c3ccc([N+](=O)[O-])cc3)cc12 [SR1664, reference compound]
- EC50 PPRE (PPRE): No activity
- plasma concentration ([1]; C57BL/6 mice, oral, 40mg.kg−1, two hours after dosing): less than 1 μM
- EC50 (human PPARα (hPPARα); read-out: EC50 PPARα GAL-4): 8600 nM

Molecule: Cc1c(C)n(Cc2ccc(C(C)(C)C(=O)O)cc2)c2ccc(C(=O)N[C@@H](C)c3cccc(C4CC4)c3)cc12 [SR11023, (S)-2-(4-((5-((1-(3-cyclopropylphenyl)ethyl)carbamoyl)-2,3-dimethyl-1H-indol-1-yl)methyl)phenyl)-2-methylpropanoic acid]
- % inhibition p273-PPARγ ([2]; 20μM, 20 µM): 77%
- inhibition at 2 µM ([2]; read-out: % inhibition p273-PPARγ, 2μM): 25%
- PPARγ interaction with coactivator NR box peptides p300 and SRC1–2 (His-PPARγ): no enhanced interaction
- PPARγ interaction with corepressor peptides NCOR1–3 and SMRT-2 (His-PPARγ): increased
- EC50 (PPARγ Gal-4; EC50 PPARγ Gal-4, HEK293T): 2760 nM
- Max.Stim. PPARγ Gal-4 (PPARγ Gal-4; HEK293T): 10%
- shift of the dose response curve for rosiglitazone in the GAL4-PPARG assay (PPARγ Gal-4; data not shown): significantly right-shift the dose response curve for rosiglitazone
- EC50 PPRE (PPRE): No activity
- concentration at 2 h ([1]; C57BL/6, mouse, plasma, po, 40 mg.kg−1): 70 µM
- transcriptional agonism, hPPARδ-Gal4 transactivation (hPPARδ): no transcriptional agonism
- EC50 PPARα GAL-4 (human PPARα (hPPARα)): No activity
- transcriptional agonism, hPPARα-Gal4 transactivation (human PPARα (hPPARα); Figure S1A): no transcriptional agonism
- RNA-seq differential gene expression (3T3-L1 cells): very modest regulation of only a small subset of PPARγ controlled genes
- adipogenic activity (lipid formation, aP2 and cd36 expression) (3T3-L1 cells; differentiated 3T3-L1 cells, 1μM, six days): minimal adipogenic activity

Molecule: MRL24
- PPARγ interaction with coactivator NR box peptides p300 and SRC1–2 (His-PPARγ): enhanced the association
- PPARγ interaction with corepressor peptides NCOR1–3 and SMRT-2 (His-PPARγ): facilitated dissociation
- inhibition of p273-PPARγ compared with Rosi [3]: More potent than Rosi to inhibit p273 ([Choi et al., 2010])

Molecule: LTERHKILHRLLQEGSPSD [SRC1–2 NR box peptide]
- binding result (PPARγ LBD): binds
